Source: PubChem BioAssay
Hits are enriched below; roughly 1.8% of the tested compounds scored in any of these assays.
UPR XBP1 act – activators of adaptive arm of unfolded protein response (XBP1). CHO-XBP1 luciferase reporter, IRE1-XBP1 UPR activation, luminescence; percent of tunicamycin response, DMSO as zero. activation, % at 20 µM. hit rate 0.33% among 330,000. AID 463104;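 active means versus positive control, 20 µM dose yields 30% or more activation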;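 further: 100% = tunicamycin at 10 µg/mL and 0% = DMSO only wells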
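Material: CHO-XBP1 cells stably carrying IRE1-XBP1-driven luciferase reporter / Amount: 1000 cells per well / Compound: 20 µM, 1% DMSO / Times: 6 h treatment, 37 °C / Detection: luciferase luminescence / Measure: % activation of reporter signal versus tunicamycin and DMSO controls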
CHOP UPR activ – activators of apoptotic arm of unfolded protein response (CHOP); CHO-CHOP luciferase reporter, UPR activation, luminescence; percent of tunicamycin response over DMSO baseline; activation, % at 10 µM; hit rate 0.34% among 330,000; AID 449763;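 active means at 10 µM dose, activation of 40% or more, normalized to positive control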;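 further: 100% = tunicamycin at 10 µg/mL and 0% = DMSO alone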
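measured by = luciferase luminescence | assay system = CHO-CHOP cells, stable luciferase reporter of PERK-eIF2a-CHOP signalling | amount = 500 reporter cells seeded per well | timing = 6 h compound exposure at 37 °C after overnight seeding | controls = positive tunicamycin 10 µg/mL, negative DMSO alone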
Jurkat NFkB inh – lowers PMA/ionomycin-induced NF-kB signal in Jurkat cells; AID 435003; inhibition, % at 4 µM; PMA/ionomycin-induced NF-kB luciferase reporter, luminescence; hit rate 0.53% among 330,000; in the data active means inhibition above about 50%
697 NFkB inh – inhibitors of the PMA/ionomycin-induced NF-kB reporter in 697 B cells. 697 B-cell NF-kB luciferase reporter, 16 h. inhibition, % at 4 µM. hit rate 0.33% among 330,000; in the data active means inhibition above about 35%
CRFR2-BP antag – blocks CRF-induced signaling of the CRF-BP/CRF-R2 complex; HEK293 CRF-R2/CRF-BP, CRF-induced calcium fluorescence; AID 588475; hit rate 0.59% among 350,000; inhibition, % at 11.8 µM;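 active means inhibition of the ligand-induced calcium signal above about 50% at the single tested concentration, limit read from the data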
* marks the source's active call; other numbers are inactive results; · = not tested or not shown.

SMILES	UPR XBP1 act	CHOP UPR activ	Jurkat NFkB inh	697 NFkB inh	CRFR2-BP antag
COc1cccc(NC(=O)c2cc3c(=O)n4ccccc4nc3n(CC(C)C)c2=N)c1	5	9	15	-8	-10
O=c1[nH]c(C2CCCN(S(=O)(=O)c3ccccc3F)C2)nc2c1nnn2Cc1ccccc1Cl (centres undefined)	1	2	-10	-7	7
CC(C)(C)NC(=O)CN1C(=O)c2cccc3cccc1c23	·	·	·	·	-9
COc1ccc(S(=O)(=O)N2CCCC(C(=O)NCc3ccncc3)C2)cc1 (centres undefined)	0	-3	15	2	56*
N#CC1=C(N)C(C#N)(C#N)[C@H](c2ccoc2)[C@H]2CN(Cc3ccccc3)CC=C12	37*	0	16	15	-10
Cc1ccc(NCCC(=O)c2cccs2)cc1	1	5	-113	-93	9
O=C(NCc1cc(C(F)(F)F)ccc1Cl)c1cccc2c1C(=O)c1ccc(-c3ccc(OC(F)(F)F)cc3)cc1S2(=O)=O	162*	91*	13	19	·
O=C(CCN1CCCCC1)c1ccc2c(c1)OCO2	-6	0	3	-21	51*
Cc1ccccc1NS(=O)(=O)c1ccc(NS(=O)(=O)c2cccs2)cc1	0	1	5	5	-5
O=C(NC1CC1)c1ccc(CSCc2ccc(Cl)cc2)o1	·	·	·	·	2
CN1CCN(NC(=O)c2c(-c3ccccc3)sc3ccccc23)CC1	-1	1	0	-10	-1
Cc1ccc(SCc2noc(-c3c(C)noc3C)n2)cc1	-3	-2	5	-6	52*
C/C(CC(=O)Nc1cc(C)ccn1)=N\NC(=O)c1cccc(F)c1	0	0	-8	3	-4
Cc1cccc(C)c1NC(=O)c1sccc1SCc1cccc(C(F)(F)F)c1	-1	-2	-18	-4	71*
CCOc1ccc(N(CC(=O)NCC2CCCO2)C(=O)CCC(=O)Nc2nccs2)cc1 (centres undefined)	-4	-1	4	-2	52*
C/C(=N\NC(=O)c1cccc(Br)c1)c1cccnc1	0	-1	4	20	1
CO/N=C/C(C#N)c1ncc(C(F)(F)F)cc1Cl (centres undefined)	0	-1	-6	-4	77*
CCOc1ccccc1NC(=O)CCn1ccnc1	-5	0	0	8	8
NC(=O)COC(=O)c1ccc(-c2ccccc2)cc1	0	1	-8	6	6
COc1cc(C[C@H](C)[C@H](C)Cc2ccc3c(c2)OCO3)ccc1O	3	0	8	-13	59*
COc1ccc(NC(=O)c2cc3ccc(O)cc3o/c2=N\O)cc1	-1	6	-89	-137	-2
COc1ccc(/C=C/C(=O)NCc2cn(C)nc2C)cc1COc1ccc(Cl)cc1Br	1	0	3	4	92*
CC(C)[C@@H](C(=O)N[C@@H](C(=O)O)c1ccccc1)N1C(=O)N2CCc3c([nH]c4ccccc34)[C@@]2(C)C1=O	1	-1	10	4	-13
CCOc1ccc(C(CCc2ccccc2)NC(=O)c2ccccc2OC)cc1OCC (centres undefined)	0	0	-5	4	76*
CCN(CC)S(=O)(=O)c1cc(OC)c(C)cc1C	-2	-2	-4	-1	69*
SMILES	UPR XBP1 act	CHOP UPR activ	Jurkat NFkB inh	697 NFkB inh	CRFR2-BP antag
CCOP(=O)(Nc1cccc2oc(=O)c3ccccc3c12)OCC	·	·	·	·	-18
CC[C@]12c3[nH]c4ccc(OC)cc4c3CCN1C(=O)C(CC(=O)NCCCOC)C[C@@H]2C(=O)N1CCN(C(=O)c2ccco2)CC1 (some centres undefined)	0	2	·	14	53*
COc1cccc(S(=O)(=O)NCc2ccc(C(=O)Nc3ccc(Cl)cc3)cc2)c1	-3	1	3	6	-23
Cc1cc(C)nc(SCc2nnc(SCc3ccc([N+](=O)[O-])cc3)n2Cc2ccco2)n1	-5	1	4	-5	79*
O=C(CN1c2cccc3cccc(c23)S1(=O)=O)NC1CCCCC1	0	0	9	9	70*
CCOC(=O)N1CCN(S(=O)(=O)c2ccc(C)c(C)c2C)CC1	0	-2	0	1	94*
COc1cccc(CN2CCN(Cc3cc(OC)c(OC)cc3[N+](=O)[O-])CC2)c1	-2	-3	-1	15	64*
O=C(NCCO)c1nc(C(=O)c2ccc(Cl)cc2)c2ccccc2n1	1	2	-13	1	71*
O=C(O)c1nn(-c2ccccc2)nc1-c1nn(-c2ccccc2)nc1C(=O)O	3	-1	-11	18	6
Cc1cc(C)nc(SCc2ccc(C(=O)NNC(=O)Nc3cccc(Cl)c3)cc2)n1	·	·	·	·	70*
O=[N+]([O-])c1ccc(N/N=C/c2ccc(O)c(O)c2O)c(S(=O)(=O)N2CCOCC2)c1	0	7	-14	-2	-11
COc1ccccc1S(=O)(=O)Cc1ccc(C(=O)NCc2ccccc2)o1	-1	2	-6	-2	55*
CCN(CC)CCOC(=O)c1ccc(NC(=S)NC(=O)/C=C/c2ccco2)cc1	-2	-1	-22	-37	·
Cc1cccc(OCC(=O)Nc2cc(C)c(C)cc2O)c1	-1	2	7	-9	-3
CN(C(=O)c1ccc(-c2nn(C)c(=O)c3ccccc23)cc1)C1CCCCC1	0	2	0	2	9
CCCN(CC(=O)Nc1ccccc1OC)CC(=O)c1c(N)n(Cc2ccccc2)c(=O)n(C)c1=O	·	·	·	·	10
CCOC(=O)c1cc([N+](=O)[O-])c([N+](=O)[O-])cc1NC(C)=O	·	·	·	·	51*
Cc1cc(C(=O)NC2CCCc3c2cnn3-c2ccccc2F)nc(C)n1 (centres undefined)	-7	1	10	-5	6
COc1ccc(OC)c(NC(=O)c2cc3c(Cl)nc4ccccc4c3s2)c1	10	1	-1	31	-5
Cc1ccc(-c2ccc(SCC(=O)NCC3CCCO3)nn2)cc1 (centres undefined)	-1	3	-5	-11	83*
CCN(N=O)c1ccc(C=C2C=Cc3ccccc32)cc1	·	·	·	·	-13
CCOC(=O)c1c(C)[nH]c(C(=O)OCC(=O)Nc2sc(C(=O)N(C)C)c(C)c2C(=O)OCC)c1C	0	1	8	7	87*
CCOc1ccc(C(=O)Nc2ccc(Cl)cn2)cc1Cl	0	4	-92	-83	56*
CC(C)Cc1nnc(NC(=O)c2cc(S(=O)(=O)N(C)C)ccc2N2CCCC2)s1	-2	2	15	-12	-25
Cc1ccc2c(cnn2C(=O)CCC(=O)N2CCCCC2)c1	0	4	-5	8	71*
Cc1nn(CC(=O)N(C)C)c(C)c1S(=O)(=O)N1CCOCC1	-3	1	13	16	3
COC(=O)c1cnc(Oc2ccc(NC(=O)NC(=O)c3c(F)cccc3F)cc2)cc1C(F)(F)F	-2	-1	41	1	-3
